The values below come from ChEMBL document CHEMBL1155462, “Structure-activity relationship for thiohydantoin androgen receptor antagonists for castration-resistant prostate cancer (CRPC)” (J Med Chem, 2010).

What is called IC50 is the concentration that inhibits the measured activity by half.

The source made the active and inactive calls. No cut-off for these calls is given here.

For test [1], the system named is LNCaP. The experiment in a line: Inhibition of prostate specific antigen secretion in human LNCAP cells expressing androgen receptor at 1.25 to 10 uM in presence of charcoal stripped serum. In kind it is functional, cell-based. In short, it runs like this: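 LNCaP/AR cells were made by viral infection with an AR cDNA to express 3–5 fold higher AR levels, mimicking CRPC. They were assayed in charcoal-stripped serum to mimic androgen depletion. Read-out was PSA level, with DMSO as the vehicle.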

The subject of test [2] is LNCaP. The experiment in a line: Inhibition of prostate specific antigen expression in human LNCAP cells in presence of fetal bovine serum. Format: functional, cell-based.
Test [3] has as its target T1, Androgen receptor (Rattus norvegicus) (UniProt P15207).
T1 sequence (whole entry): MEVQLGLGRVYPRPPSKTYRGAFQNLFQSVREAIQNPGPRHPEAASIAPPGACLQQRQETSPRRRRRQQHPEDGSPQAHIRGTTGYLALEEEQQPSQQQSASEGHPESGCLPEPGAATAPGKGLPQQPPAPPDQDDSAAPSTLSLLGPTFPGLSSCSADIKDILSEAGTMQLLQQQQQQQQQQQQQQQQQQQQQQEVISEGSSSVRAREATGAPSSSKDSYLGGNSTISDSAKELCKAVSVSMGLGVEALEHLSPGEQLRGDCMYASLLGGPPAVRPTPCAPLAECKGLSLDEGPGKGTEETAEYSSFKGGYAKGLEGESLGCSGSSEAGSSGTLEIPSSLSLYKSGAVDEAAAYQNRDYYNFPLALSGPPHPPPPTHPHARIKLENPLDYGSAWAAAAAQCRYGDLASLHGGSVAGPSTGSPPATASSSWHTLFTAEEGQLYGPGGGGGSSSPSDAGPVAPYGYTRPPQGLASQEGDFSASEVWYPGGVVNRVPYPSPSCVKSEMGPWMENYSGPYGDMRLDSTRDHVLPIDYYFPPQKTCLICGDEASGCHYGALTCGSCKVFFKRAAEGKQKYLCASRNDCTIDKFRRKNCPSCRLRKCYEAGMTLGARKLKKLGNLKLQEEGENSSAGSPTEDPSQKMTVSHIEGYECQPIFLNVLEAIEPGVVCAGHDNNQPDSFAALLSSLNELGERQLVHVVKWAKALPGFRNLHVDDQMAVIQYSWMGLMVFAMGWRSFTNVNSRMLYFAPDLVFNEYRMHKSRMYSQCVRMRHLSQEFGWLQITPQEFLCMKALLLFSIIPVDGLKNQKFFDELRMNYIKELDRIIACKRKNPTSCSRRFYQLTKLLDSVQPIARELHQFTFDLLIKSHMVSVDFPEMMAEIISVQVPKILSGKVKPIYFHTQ
The experiment in a line: Antagonist activity at androgen receptor in rat prostate gland at 0.625 to 20 uM by luciferase reporter gene assay. In kind it is functional, tissue-based. (In general: A reporter such as luciferase makes a cellular process visible.)

Test [4] has as its target T1, Androgen receptor (Rattus norvegicus). The experiment in a line: Antagonist activity at androgen receptor in rat prostate gland at 1.25 to 10 uM by luciferase reporter gene assay. In kind it is functional, tissue-based.
In test [5] the test system is LNCaP. The experiment in a line: Inhibition of prostate specific antigen expression in human LNCAP cells at 1.25 to 10 uM in presence of fetal bovine serum. In kind it is functional, cell-based.
The subject of test [6] is LNCaP. The test can be described thus: Inhibition of prostate specific antigen expression in human LNCAP cells at 0.625 to 20 uM in presence of fetal bovine serum. In kind it is functional, cell-based.
The subject of test [7] is LNCaP. The test can be described thus: Inhibition of prostate specific antigen expression in human LNCAP cells at 0.625 to 5 uM in presence of fetal bovine serum. In kind it is functional, cell-based.

As for `CS(=O)(=O)N1CCN(c2ccc(N3C(=S)N(c4ccc(C#N)c(C(F)(F)F)c4)C(=O)C34CCC4)cc2)CC1`, the inhibition result in the test with LNCaP [1] is “Active”.
On to `N#Cc1ccc(N2C(=O)C3(CCC3)N(c3ccc(/C=C/C(N)=O)cc3)C2=S)cc1C(F)(F)F`, for which the IC50 in the test on LNCaP [2] was 100 nM.
Take `CCC1(CC)C(=O)N(c2ccc(C#N)c(C(F)(F)F)c2)C(=S)N1c1ccc(C)cc1`: in test [3], the result was inactive.
For the compound `Cc1ccc(N2C(=S)N(c3ccc(C#N)c(C(F)(F)F)c3)/C(=N\C(=S)Nc3ccc(C#N)c(C(F)(F)F)c3)C2(C)C)cc1`, the outcome (in test [4]; in the test on LNCaP [5]) was Active.
For the compound `COC(=O)c1ccc(N2C(=S)N(c3ccc(C#N)c(C(F)(F)F)c3)C(=O)C2(C)C)cc1`, the result in test [4] was Active.
In the case of `N#Cc1ccc(N2C(=O)C3(CCC3)N(c3ccc(-c4ccccc4)cc3)C2=S)cc1C(F)(F)F`, the result with LNCaP [5] was Active.
`N#Cc1ccc(N2C(=O)C3(CCC3)N(c3ccc(N4CCNCC4)cc3)C2=S)cc1C(F)(F)F`: the inhibition entry in the test on LNCaP [1] is “Active”.
On to `CNC(=O)c1ccc(N2C(=S)N(c3ccc(C#N)c(C(F)(F)F)c3)C(=O)C2(C)C)cc1`, for which, in test [4], the result was Active.
In the case of `CC1(C)C(=O)N(c2ccc(C#N)c(C(F)(F)F)c2)C(=S)N1CCCN=[N+]=[N-]`, the result in the test on LNCaP [6] was Active.
`CC1(C)C(=O)N(c2ccc(C#N)c(C(F)(F)F)c2)C(=O)N1c1ccc(O)cc1`: the result (in test [4]; with LNCaP [7]) was Active.
As to `N#Cc1ccc(N2C(=O)C3(CCC3)N(c3ccccc3C(=O)O)C2=S)cc1C(F)(F)F`, the result in the test on LNCaP [7] was inactive.
Take `Cc1ccc(N2C(=S)N(c3ccc(C#N)c(C(F)(F)F)c3)C(=O)C23CCN(C)CC3)cc1`: the result with LNCaP [6] was inactive.
Same read-out and setting: as for `CC1(C)C(=O)N(c2ccc(C#N)c(C(F)(F)F)c2)C(=S)N1CCCCCCN=[N+]=[N-]`, the entry is “Active”.
Turning to `Cc1ccc(N2C(=S)N(c3ccc(C#N)c(C(F)(F)F)c3)C(=N)C23CCC3)cc1`, the result with LNCaP [7] and with LNCaP [5] was Active.
As for `CCCC1C(=O)N(c2ccc(C#N)c(C(F)(F)F)c2)C(=S)N1c1ccc(C)cc1` (configuration not stated), the outcome in test [3] was inactive.
For `Cc1ccc(N2C(=S)N(c3ccc(C#N)c(C(F)(F)F)c3)/C(=N\C(=S)Nc3ccc(C#N)c(C(F)(F)F)c3)C2(C)CF)cc1` (configuration not stated), the outcome (in test [4]; in the test on LNCaP [5]) was Active.
As to `Cc1ccc(N2C(=S)N(c3ccc(C#N)c(C(F)(F)F)c3)C(=O)C2C)cc1` (configuration not stated), in test [3], the result was inactive.
With `N#Cc1ccc(N2C(=O)C3(CCC3)N(c3ccc(C=O)cc3)C2=S)cc1C(F)(F)F`, the IC50 in the test on LNCaP [2] turned out to be 200 nM.
Regarding `Cc1ccc(N2C(=S)N(c3ccc(C#N)c(C(F)(F)F)c3)/C(=N\C(=S)Nc3ccccc3)C23CCC3)cc1`, the outcome (in test [4]; with LNCaP [5]) was Active.
Consider `N#Cc1ccc(N2C(=O)C3(CCC3)N(c3ccc(O)cc3F)C2=S)cc1C(F)(F)F`, for which the outcome in test [4] was Active.
Regarding `C/N=C1\N(c2ccc(C#N)c(C(F)(F)F)c2)C(=S)N(c2ccc(C)cc2)C12CCC2`, the result (in test [4]; in the test with LNCaP [5]) was Active.
`CC1(C)C(=O)N(c2ccc(C#N)c(C(F)(F)F)c2)C(=S)N1CCCCCN=[N+]=[N-]`: in the test on LNCaP [6], the result was Active.
The same measure, in the same setting: for `CC1(C)C(=O)N(c2ccc(C#N)c(C(F)(F)F)c2)C(=S)N1CCCCCCCN=[N+]=[N-]` the value was “Active”.
Consider `CC1(C)C(=S)N(c2ccc(C#N)c(C(F)(F)F)c2)C(=S)N1c1ccc(O)cc1`, for which the outcome in the test with LNCaP [7] was Active.
Same read-out and setting: for `Cc1ccccc1N1C(=S)N(c2ccc(C#N)c(C(F)(F)F)c2)C(=O)C12CCC2` the value was “Active”.
For the compound `Cc1ccc(N2C(=S)N(c3ccc(C#N)c(C(F)(F)F)c3)C(=O)C23CCCCCC3)cc1`, the outcome with LNCaP [6] was inactive.
`N#Cc1ccc(N2C(=O)C3(CCC3)N(c3ccc(/C=C/CO)cc3)C2=S)cc1C(F)(F)F`: in the test with LNCaP [2], the IC50 was determined as 100 nM.
As to `CS(=O)(=O)c1ccc(N2C(=S)N(c3ccc(C#N)c(C(F)(F)F)c3)C(=O)C23CCC3)cc1`, the result in test [4] was Active.
Regarding `CC1(C)C(=O)N(c2ccc(C#N)c(C(F)(F)F)c2)C(=S)N1c1ccccc1`, the outcome (in test [3]; in the test on LNCaP [6]) was Active.
On to `Cc1ccc(N2C(=S)N(c3ccc(C#N)c(C(F)(F)F)c3)C(=O)C23CCCCC3)cc1`, for which the outcome with LNCaP [6] was inactive.
Regarding `Cc1ccc(N2C(=S)N(c3ccc(C#N)c(C(F)(F)F)c3)C(=O)C2(C)CF)cc1` (configuration not stated), the outcome in the test on LNCaP [7] was Active.
As to `N#Cc1ccc(N2C(=O)C3(CCC3)N(c3ccc(CCC(N)=O)cc3)C2=S)cc1C(F)(F)F`, the inhibition entry in the test on LNCaP [1] is “Active”.
As for `CC1(C)C(=O)N(c2ccc(C#N)c(C(F)(F)F)c2)C(=S)N1c1ccc(C(F)(F)F)cc1`, the outcome in the test with LNCaP [5] was Active.
`CC/N=C1\N(c2ccc(C#N)c(C(F)(F)F)c2)C(=S)N(c2ccc(C)cc2)C1(C)C`: the result (in test [4]; with LNCaP [5]) was Active.
For the compound `N#Cc1ccc(N2C(=O)C3(CCC3)N(c3ccc(CCCC(N)=O)cc3)C2=S)cc1C(F)(F)F`, the inhibition entry with LNCaP [1] was “Active”.
Turning to `CCC1(CC)C(=O)N(c2ccc(C)cc2)C(=S)N1c1ccc(C#N)c(C(F)(F)F)c1`, the outcome in test [3] was inactive.
Take `CC1(C)C(=O)N(c2ccc(C#N)c(C(F)(F)F)c2)C(=S)N1CCCCO`: the outcome with LNCaP [6] and with LNCaP [5] was Active.
Regarding `N#Cc1ccc(N2C(=O)C3(CCC3)N(c3ccc(CCC(=O)NCCO)cc3)C2=S)cc1C(F)(F)F`, the inhibition entry in the test on LNCaP [1] was “Active”.
Take `CNC(=O)c1ccc(N2C(=S)N(c3ccc(C#N)c(C(F)(F)F)c3)C(=O)C23CCC3)cc1`: the outcome in test [4] was Active.
Regarding `CC1(C)C(=O)N(c2ccc(C#N)c(C(F)(F)F)c2)C(=S)N1c1ccc(O)cc1`, the result (with LNCaP [7]; in test [3]; in the test with LNCaP [6]) was Active.
As to `N#Cc1ccc(N2C(=O)C3(CCC3)N(c3ccc(O)cc3)C2=S)cc1C(F)(F)F`, the outcome in the test with LNCaP [5] was Active.
`Cc1ccc(N2C(=S)N(c3ccc(C#N)c(C(F)(F)F)c3)C(=O)C23CCCC3)cc1`: the outcome with LNCaP [6] and in the test with LNCaP [5] was Active.
As for `CCC1(C)C(=O)N(c2ccc(C#N)c(C(F)(F)F)c2)C(=S)N1c1ccc(C)cc1` (configuration not stated), the outcome in test [3] was inactive.
As to `Cc1ccc(N2CC(=O)N(c3ccc(C#N)c(C(F)(F)F)c3)C2=S)cc1`, the result in test [3] was inactive.
On to `Cc1ccc(N2/C(=N/c3ccc(C#N)c(C(F)(F)F)c3)S/C(=N\C(=S)Nc3ccc(C#N)c(C(F)(F)F)c3)C23CCC3)cc1`, for which the result (in test [4]; in the test on LNCaP [5]) was Active.
Consider `Cc1ccc(N2C(=S)N(c3ccc(C#N)c(C(F)(F)F)c3)C(=N)C2(C)C)cc1`, for which the result in the test with LNCaP [7] was Active.
Consider `CC1(C)C(=O)N(c2ccc(C#N)c(C(F)(F)F)c2)C(=S)N1c1ccc(N=[N+]=[N-])cc1`, for which the result (in test [3]; in the test on LNCaP [6]) was Active.
With `Cc1ccc(N2C(=S)N(c3ccc(C#N)c(C(F)(F)F)c3)C(=O)C23CCCCCCC3)cc1`, the outcome in the test with LNCaP [6] was inactive.
For the compound `CC1(C)C(=O)N(c2ccc(C#N)c(C(F)(F)F)c2)C(=S)N1c1ccc(N)cc1`, the result (in test [3]; with LNCaP [6]) was Active.
Turning to `CCC1C(=O)N(c2ccc(C#N)c(C(F)(F)F)c2)C(=S)N1c1ccc(C)cc1` (configuration not stated), in test [3], the result was inactive.
For the compound `Cc1ccc(N2C(=S)N(c3ccc(C#N)c(C(F)(F)F)c3)/C(=N\C(=S)Nc3ccc(C#N)c(C(F)(F)F)c3)C23CCC3)cc1`, the result (in test [4]; in the test on LNCaP [5]) was Active.
On to `CNC(=O)CCc1ccc(N2C(=S)N(c3ccc(C#N)c(C(F)(F)F)c3)C(=O)C23CCC3)cc1`, for which the inhibition result in the test with LNCaP [1] is “Active”.
Regarding `CCC1(C)C(=O)N(c2ccc(C)cc2)C(=S)N1c1ccc(C#N)c(C(F)(F)F)c1` (configuration not stated), in test [3], the result was inactive.
For `Cc1ccc(N2/C(=N/c3ccc(C#N)c(C(F)(F)F)c3)S/C(=N\C(=S)Nc3ccc(C#N)c(C(F)(F)F)c3)C2(C)C)cc1`, the result (in test [4]; in the test on LNCaP [5]) was Active.
Take `Cc1ccc(N2C(=S)N(c3ccc(C#N)c(C(F)(F)F)c3)C(=O)C2(CCl)CCl)cc1`: the outcome with LNCaP [7] was inactive.
